Screening data deposited in PubChem by The Scripps Research Institute Molecular Screening Center.
Shown are actives, neighbours in structure and some others; about 4.3% of the full set was active somewhere.
STAT1 inh: STAT1 signaling inhibitors, primary screen, cell-based, HTS, luciferase reporter | 200,000 compounds, 0.35% hits | AID 920, 2007 | NIH 3T3 STAT1-luciferase reporter, IFN-gamma, luminescence | inhibition, % at 5.5 µM;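 active means inhibition above a set limit, the mean inhibition across all tested compounds plus 3 SD, cut at about 34% in these data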
STAT3 inh: IL-6 driven STAT3 reporter inhibitors, primary screen, U3A cells, luciferase, luminescence, MLSCN library; IL-6 STAT3-luciferase reporter; host cell line lacks STAT1; inhibition, % at 5.5 µM; 190,000 compounds, 0.89% hits;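 active means inhibition above the mean inhibition across all screened compounds plus 3 SD, cut at about 44% in these data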
STAT3 act: IL-6 driven STAT3 reporter potentiators, primary screen, U3A cells, luciferase, luminescence, MLSCN library; IL-6 STAT3-luciferase reporter; 100% = signal with IL-6 EC80 alone; activation (% of control), % at 5.6 µM; 190,000 compounds, 0.91% hits;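 active means activation above the screen-wide mean of compound activation plus 3 SD, cut at about 130% in these data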
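Detection: reporter luminescence signal / Assay system: STAT1-lacking human U3A cells, STAT3 luciferase reporter / Incubation: compound pre-incubation 1 h before IL-6, then 6 h stimulation at 37 °C / Control set: IL-6-only high control / Read-out: % activation relative to IL-6 control / Probe or stimulus: Interleukin-6, 33 ng/mL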
STAT1 act: STAT1 signaling activators, primary screen, cell-based, HTS, luciferase reporter. NIH 3T3 STAT1-luciferase reporter, IFN-gamma, luminescence; 100% = IFN-gamma alone, no compound. activation (% of control), % at 5.5 µM. 200,000 compounds, 2.6% hits. AID 932, 2007;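 active means activation above the screen-wide mean activation plus 3 SD, cut at about 130% in these data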
Large screens that a line does not name were inactive.

O=[N+]([O-])c1ccc2oc(-c3ccccc3)nc2c1	STAT1 act 145
Cc1ccccc1/C(N)=N/OC(=O)c1cccs1	none
COc1cc(/C=N/N(C)c2ccccc2)ccc1O	STAT1 act 140
CS(=O)(=O)c1ccc(-c2cn3cc(C(=O)O)ccc3n2)cc1	none
O=C(c1ccccc1)N1CCCCC(S(=O)(=O)c2ccc3ccccc3c2)C1=O (centres undefined)	none
CC(C)c1ccc(S(=O)(=O)/N=C2/C=CC(=O)c3ccccc32)cc1	STAT3 act 135
Cc1ncoc1C(=O)Nc1ccc2c(c1)OCCO2	none
CC1=CC(C2CC(=O)N(c3ccc(C)cc3)C2=O)CC2C(=O)N(c3ccc(C)cc3)C(=O)C12 (centres undefined)	none
O=C(Cc1ccc(-c2ccccc2)cc1)OCC(=O)N1CCCC1=O	none
CCOC(=O)C1CCN(c2ncnc3c2cnn3-c2ccccc2)CC1	none
COC(=O)C(C(=O)Nc1ccccc1C)C1CCCCCC1 (centres undefined)	none
Cc1ccc(SCC(=O)NC(=O)Nc2ccc3c(c2)OCCO3)cc1C	none
COc1ccc(NC(=S)Nc2ccccn2)c(OC)c1	STAT1 act 136
COc1ccc([N+](=O)[O-])cc1NCc1ccccc1	STAT1 act 143
O=C(NC(=S)N1CCOCC1)c1cc2ccccc2o1	none
CCn1c(C)nc2cc(C(=O)N/N=C(\C)c3ccccc3O)ccc21	STAT1 act 137
COc1ccc(/C=C/C(=O)C23CC4CC(CC(C4)C2)C3)cc1CN1CCOCC1	none
CCOc1ccc(N=C2NC(=O)S/C2=C\c2ccc(Cl)cc2)cc1	none
O=C(O)c1cc(=O)c2cc(Cl)ccc2o1	none
Cn1c(SCc2ccccc2F)nnc1-c1ccccn1	STAT1 act 142
O=C(Cc1ccccc1[N+](=O)[O-])NCc1ccco1	none
Clc1ccc2nc(CSCc3ccccc3)cn2c1	STAT1 act 145
COc1ccccc1NCCC(=O)OCC(=O)NC1CCCCCC1	none
Cc1cccn2cc(-c3cc4ccccc4oc3=O)nc12	STAT1 act 137
Cc1nn(-c2cccc(Cl)c2)nc1C(=O)O	none
Cc1ccc(NC(=O)/C=C/c2ccco2)nc1	STAT1 act 147
CC(C)Cn1c(/C=C/c2ccccc2)nc2ccccc21	STAT1 act 136
Nc1ccc(NC(=O)NC2CCCCC2)cc1	none
Cc1ccccc1-n1c(C)nnc1SCc1nc2ccccc2s1	STAT3 act 142.1, STAT1 act 132.3
COc1cccc(/C=N/Nc2ncnc(N)c2[N+](=O)[O-])c1OC	STAT1 inh 58.9, STAT3 inh 86.5
Cn1c(CNC2CCCCC2)c(C#N)c2ccccc21	none
COC(=O)Cc1ccc(NC(=O)c2ccc(C)c(C)c2)cc1	STAT1 act 133
CCCC(=O)Nc1ccc(-c2nc3cc(C)ccc3o2)cc1	STAT1 act 136
Cc1nn(C)c(C)c1CNC(=O)Nc1ccc(Cl)cc1	STAT1 act 128.9
CC1CCc2c(nc3sc4c(c3c2N)CCCC4)C1 (centres undefined)	STAT1 act 135
O=C(NC(=S)Nc1ccc2cn[nH]c2c1)c1ccccc1	STAT1 act 148
Cc1cc(C(=O)CN2C(=O)NC(C)(c3ccccc3)C2=O)c(C)n1CC1CCCO1 (centres undefined)	none
CCOC(=O)/C(=N/Nc1ccccc1)Sc1nnc(CCc2ccccc2)n1-c1ccccc1	none
CC1=NN(c2nc(-c3ccc(C)cc3)cs2)C(=O)C1N=Nc1ccccc1O (centres undefined)	none
CN(C)c1ccc(/C=C(\Cl)c2nc3ccccc3s2)cc1	STAT1 act 136
COC(=O)c1c(-c2ccncc2)csc1NC(=O)c1ccoc1C	STAT1 act 136
Cc1cccnc1CN1CCN(C(=O)c2cc(COc3ccc4ncccc4c3)on2)CC1	STAT1 inh 35.6, STAT3 inh 45.7
COC(=O)c1cccc(NC(=S)NCCC2=CCCCC2)c1	STAT3 inh 53
